Results on three molecules are retold here after ChEMBL document CHEMBL3272128, “Antileukemic activity of derivatives of 1-phenyl-2,5-dimethyl-3,4-bis(hydroxymethyl)pyrrole bis(N-methylcarbamate)” (J Med Chem, 1977).

By T/C is commonly meant the ratio of treated to control.

For one series, the system named is Mus musculus. Description: Toxicity in male CDF1 mouse allografted with mouse P388 cells assessed as survivors on day 5 at 12.5 mg/kg, ip using saline as vehicle. The conditions noted are these: in vivo. It is filed as organism-based. Details: dose 12.5 mg/kg, route intraperitoneal. A digest of the protocol:
(§1)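 P388 leukemia ascitic fluid was implanted ip into male CDF1 mice. Compound was given ip in saline vehicle as nine daily doses, starting 24 h post-inoculation. Survivor counts were taken on day 5.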
For `CNC(=O)OCc1c(COC(=O)NC)c(C)n(-c2ccc(Cl)c(Cl)c2)c1C`, the Activity result is reported as “Non-toxic”.

In a further series the test system is P388. In words: Antileukemic activity against mouse P388 cells allografted in male CDF1 mouse assessed as tumor growth inhibition at 12.5 mg/kg, ip using hydroxypropylcellulose suspension total 9 daily doses started 24 hrs after tumor inoculation. It counts as functional. To be noted: route intraperitoneal. A digest of the protocol: (§2)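 Male CDF1 mice received P388 ascitic fluid ip, then ip doses in Flucel (hydroxypropylcellulose) suspension, nine daily, beginning 24 h after inoculation. Efficacy was median survival time as % T/C; values > 125 were considered significant.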
`CCCCc1ccc(-n2c(C)c(COC(=O)NC)c(COC(=O)NC)c2C)cc1`: the T/C was 190%.

On to `CNC(=O)OCc1c(COC(=O)NC)c(C)n(-c2ccc(Br)cc2)c1C`, for which the T/C amounted to 152%.

The next series deals with P388. Description: Antileukemic activity against mouse P388 cells allografted in male CDF1 mouse assessed as change in body weight at 50 mg/kg, ip using saline as vehicle total 9 daily doses started 24 hrs after tumor inoculation. It counts as functional. The conditions noted are these: route intraperitoneal. The method in brief: (§3)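 In male CDF1 mice bearing ip-inoculated P388 ascitic fluid, drug was given ip in saline vehicle, once daily for nine doses starting 24 h after inoculation. Body weight difference, treated minus control (g), was recorded on day 5.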
For `CNC(=O)OCc1c(COC(=O)NC)c(C)n(-c2ccc(Cl)c(Cl)c2)c1C`, the Activity is given as -2.6 g.

The test system of a further series is P388. In words: Antileukemic activity against mouse P388 cells allografted in male CDF1 mouse assessed as tumor growth inhibition at 25 mg/kg, ip using hydroxypropylcellulose suspension total 9 daily doses started 24 hrs after tumor inoculation. It is filed as functional. The conditions noted are these: route intraperitoneal. A digest of the protocol:
as §2
`CCCCc1ccc(-n2c(C)c(COC(=O)NC)c(COC(=O)NC)c2C)cc1`: the T/C is listed as 152%.

Take `CNC(=O)OCc1c(COC(=O)NC)c(C)n(-c2ccc(Br)cc2)c1C`: the T/C amounted to 142%.

In another series the test system is P388. Description: Antileukemic activity against mouse P388 cells allografted in male CDF1 mouse assessed as tumor growth inhibition at 25 mg/kg, ip using saline as vehicle total 9 daily doses started 24 hrs after tumor inoculation. The conditions noted are these: route intraperitoneal. It is filed as functional. The method in brief: (§4)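 P388 ascitic fluid was given ip to male CDF1 mice. Treatment was ip in saline, nine daily doses from 24 h post-inoculation. Median survival time was expressed as % T/C, and % T/C > 125 was considered significant.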
For the molecule `CNC(=O)OCc1c(COC(=O)NC)c(C)n(-c2ccc(Cl)c(Cl)c2)c1C`, the T/C is given as 148%.

Another series deals with P388. Description: Antileukemic activity against mouse P388 cells allografted in male CDF1 mouse assessed as change in body weight at 12.5 mg/kg, ip using saline as vehicle total 9 daily doses started 24 hrs after tumor inoculation. It counts as functional. The conditions noted are these: route intraperitoneal. The method in brief:
as §3
As for `CNC(=O)OCc1c(COC(=O)NC)c(C)n(-c2ccc(Cl)c(Cl)c2)c1C`, the Activity is recorded as -1.5 g.

For another series, the system named is P388. In words: Antileukemic activity against mouse P388 cells allografted in male CDF1 mouse assessed as tumor growth inhibition at 50 mg/kg, ip using hydroxypropylcellulose suspension total 9 daily doses started 24 hrs after tumor inoculation. It counts as functional. To be noted: route intraperitoneal. A digest of the protocol:
as §2
In the case of `CCCCc1ccc(-n2c(C)c(COC(=O)NC)c(COC(=O)NC)c2C)cc1`, the T/C was 65%.

In the case of `CNC(=O)OCc1c(COC(=O)NC)c(C)n(-c2ccc(Br)cc2)c1C`, the T/C is listed as 88%.

The next series deals with P388. In words: Antileukemic activity against mouse P388 cells allografted in male CDF1 mouse assessed as change in body weight at 25 mg/kg, ip using saline as vehicle total 9 daily doses started 24 hrs after tumor inoculation. It is filed as functional. The conditions noted are these: route intraperitoneal. The method in brief: as §3
As to `CNC(=O)OCc1c(COC(=O)NC)c(C)n(-c2ccc(Cl)c(Cl)c2)c1C`, the Activity is -2.9 g.

Another series relates to P388. In words: Antileukemic activity against mouse P388 cells allografted in male CDF1 mouse assessed as tumor growth inhibition at 50 mg/kg, ip using saline as vehicle total 9 daily doses started 24 hrs after tumor inoculation. It counts as functional. To be noted: route intraperitoneal. The method in brief: as §4
As to `CNC(=O)OCc1c(COC(=O)NC)c(C)n(-c2ccc(Cl)c(Cl)c2)c1C`, the T/C turned out to be 84%.

The next series relates to Mus musculus. Description: Toxicity in male CDF1 mouse allografted with mouse P388 cells assessed as survivors on day 5 at 25 mg/kg, ip using saline as vehicle. It counts as organism-based. Further details: dose 25 mg/kg, route intraperitoneal. The conditions noted are these: in vivo. A digest of the protocol:
as §1
With `CNC(=O)OCc1c(COC(=O)NC)c(C)n(-c2ccc(Cl)c(Cl)c2)c1C`, the Activity entry is listed as “Non-toxic”.

Another series has as its system P388. In words: Antileukemic activity against mouse P388 cells allografted in male CDF1 mouse assessed as change in body weight at 50 mg/kg, ip using hydroxypropylcellulose suspension total 9 daily doses started 24 hrs after tumor inoculation. It counts as functional. The conditions noted are these: route intraperitoneal. A digest of the protocol: (§5)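 Male CDF1 mice were inoculated ip with P388 ascitic fluid. Compound was given ip as a Flucel (hydroxypropylcellulose) suspension, nine daily doses from 24 h after inoculation. Animal weight difference (T − C, g) was recorded on the fifth day.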
Regarding `CCCCc1ccc(-n2c(C)c(COC(=O)NC)c(COC(=O)NC)c2C)cc1`, the Activity is -4.9 g.

In the case of `CNC(=O)OCc1c(COC(=O)NC)c(C)n(-c2ccc(Br)cc2)c1C`, the Activity is given as -4.9 g.

For another series, the system named is P388. Description: Antileukemic activity against mouse P388 cells allografted in male CDF1 mouse assessed as change in body weight at 12.5 mg/kg, ip using hydroxypropylcellulose suspension total 9 daily doses started 24 hrs after tumor inoculation. It is filed as functional. The conditions noted are these: route intraperitoneal. A digest of the protocol:
as §5
Consider `CCCCc1ccc(-n2c(C)c(COC(=O)NC)c(COC(=O)NC)c2C)cc1`, for which the Activity was -3.1 g.

Take `CNC(=O)OCc1c(COC(=O)NC)c(C)n(-c2ccc(Br)cc2)c1C`: the Activity is reported as -2 g.

The next series concerns Mus musculus. In words: Toxicity in male CDF1 mouse allografted with mouse P388 cells assessed as survivors on day 5 at 25 mg/kg, ip using hydroxypropylcellulose suspension. It is filed as organism-based. Further details: dose 25 mg/kg, route intraperitoneal. The conditions noted are these: in vivo. A digest of the protocol: (§6)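 Male CDF1 mice received an ip inoculation of P388 leukemia ascitic fluid. Dosing was ip in a hydroxypropylcellulose (Flucel) suspension, once daily for nine days, beginning 24 h after tumor implantation. Toxicity was scored as survivors recorded on the fifth day.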
For the molecule `CCCCc1ccc(-n2c(C)c(COC(=O)NC)c(COC(=O)NC)c2C)cc1`, the Activity result was “Non-toxic”.

Turning to `CNC(=O)OCc1c(COC(=O)NC)c(C)n(-c2ccc(Br)cc2)c1C`, the Activity result is recorded as “Non-toxic”.

The test system of the next series is Mus musculus. Description: Toxicity in male CDF1 mouse allografted with mouse P388 cells assessed as survivors on day 5 at 50 mg/kg, ip using saline as vehicle. It counts as organism-based. To be noted: in vivo. Details: dose 50 mg/kg, route intraperitoneal. The method in brief:
as §1
Take `CNC(=O)OCc1c(COC(=O)NC)c(C)n(-c2ccc(Cl)c(Cl)c2)c1C`: the Activity entry was “Non-toxic”.

In a further series the test system is Mus musculus. Description: Toxicity in male CDF1 mouse allografted with mouse P388 cells assessed as survivors on day 5 at 12.5 mg/kg, ip using hydroxypropylcellulose suspension. It is filed as organism-based. To be noted: in vivo. Details: dose 12.5 mg/kg, route intraperitoneal. The method in brief:
as §6
Consider `CCCCc1ccc(-n2c(C)c(COC(=O)NC)c(COC(=O)NC)c2C)cc1`, for which the Activity result is listed as “Non-toxic”.

In the case of `CNC(=O)OCc1c(COC(=O)NC)c(C)n(-c2ccc(Br)cc2)c1C`, the Activity entry is given as “Non-toxic”.

The subject of the next series is P388. In words: Antileukemic activity against mouse P388 cells allografted in male CDF1 mouse assessed as change in body weight at 25 mg/kg, ip using hydroxypropylcellulose suspension total 9 daily doses started 24 hrs after tumor inoculation. It counts as functional. To be noted: route intraperitoneal. A digest of the protocol:
as §5
On to `CCCCc1ccc(-n2c(C)c(COC(=O)NC)c(COC(=O)NC)c2C)cc1`, for which the Activity was -4.1 g.

With `CNC(=O)OCc1c(COC(=O)NC)c(C)n(-c2ccc(Br)cc2)c1C`, the Activity is -3.9 g.

Another series concerns P388. Description: Antileukemic activity against mouse P388 cells allografted in male CDF1 mouse assessed as tumor growth inhibition at 12.5 mg/kg, ip using saline as vehicle total 9 daily doses started 24 hrs after tumor inoculation. It is filed as functional. The conditions noted are these: route intraperitoneal. The method in brief: as §4
Turning to `CNC(=O)OCc1c(COC(=O)NC)c(C)n(-c2ccc(Cl)c(Cl)c2)c1C`, the T/C was 160%.
